For 37 variants, yeast fitness results are on record in the RNAGym collection of RNA variant scans (doi:10.1126/science.aae0568).

B1: tRNA (parent)
chain: GUUCCGUUGGCGUAAUGGUAACGCGUCUCCCUCCUAAGGAGAAGACUGCGGGUUCGAGUCCCGUACGGAACG

Variants at the floor of the assay were thinned out.

This series covers variants of B1. Description: yeast fitness relative to wild type (ratio to wild type); higher = fitter; tRNA-Arg(CCU), competitive growth, 37 C, YPD. Put shortly: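 A pool of Saccharomyces cerevisiae strains, each with a tRNA-Arg(CCU) gene variant at the native genomic locus, was competed in YPD at 37°C for 24 hours across six parallel replicates. The variants had been chemically synthesised at a 3% per-site mutation rate over 69 sites, and gene amplicons before and after competition were read by 100-nucleotide paired-end sequencing. Darwinian fitness relative to wild type rested on changes in genotype frequencies. Genotypes required ≥ 100 starting reads, and estimates < 0.5 were set to 0.5.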
As to GUUGCGUUGGCGUAAUGGUAACGCGUCUCCCUCCUAAGGAGAAGAUUGCGGGUUCGAGUCCCGUACGGAACG, the yeast fitness came to 0.861.

As to GUUGCGUUGGCGUAAUGGUAACGCGUCUCCCUCCUAAGGAGAAGAAUGCGGGUUCGAGUCCCGUACGGAACG, the yeast fitness stood at 0.915.

On to GUUGCGUUGGCGUAAUGGUAACGCGUCUCCAUGCUAAGGAGAAGACUGCGCGUUCGAGUGCCGUACGGAACG, for which the yeast fitness is ≤ 0.5.

Take GUUGCGUUGGCGUAAUGGUAACGCGUCUACCUCUUUAGGAGAAGACUGCAGGUUCGAGUCCCGUACGGAACG: the yeast fitness turned out to be 0.568.

Consider GUUGCGUUGGCGUAAUGGUAACGCGUCUCCAUCCUAAGGAGCAGACUGCGGGUUCGAGUCCCGUACGGAACG, for which the yeast fitness was ≤ 0.5.

For the variant GUUGCGUUGGCGUAAUGGUAACGCGUCUUCCUCCUCAGGUGAAGACUGCGGGUUGGAGUCCCGUACGGAACG, the yeast fitness was ≤ 0.5.

As for GUUGCGUUGGCGUAAUGGUAACGCGUCUCCCUACUAAGGAGAAGACUGCGGGUUCGAGUCCCGUACGGAACG, the yeast fitness amounted to 0.653.

Consider GUUGCGUUGGCGUAAUGGUAACGCGUCUCCCUCCUAAGGAGAAGACUGUGGGUUCGAGUCCUGUACGGAACG, for which the yeast fitness came to 0.653.

With GUUGCGUUGGCGUAAUCGUUACGCGUCUCCCUCCUACGGAGAAGACUGCGGGUUCGAGUCCCGUACGGAACG, the yeast fitness came to 0.717.

GUUGCGUUGGCGUAAUGGUAACGCGUCUCCGUCCUAAUGAGAAGACUGCGGGUUCGAGUCCCGUACGGAACG: the yeast fitness is ≤ 0.5.

As for GUUGCGUUGGCGUAAUAGUAACGCGUCUCCCUCCUAAGGGGAAGACUGCGGGUUCGAGUCCCGUACGGAACG, the yeast fitness was ≤ 0.5.

Regarding GUUGCGUUGGCGUAAUGGUAACGCGUCUGCCUCCUAAGGAGAAGACUGCGGGUUCGAAUCCCGUACGGAACG, the yeast fitness was 0.53.

Regarding GUUGCGUUGGCAUAAUGGUAACGUGUCUCCCUCCUAAGGAGAAGACUGCGGGUUCGAGUCCCGUACGGACCG, the yeast fitness is ≤ 0.5.

As for GUUGCGUUGGCGUAAUGGUAACGCGUCUCACUCCUAAGGAGAAGACUGCUGGUUCGAGUCCCGUAUGGAACG, the yeast fitness was ≤ 0.5.

GUUGCGUUGGCUUCAUGGUAACGCGUCUCCCUCCUAAGGAGAAGACUGUGGGUUCGAGUCCCGUACGGAACG: the yeast fitness is ≤ 0.5.

Consider GUUGCGUUAGCGUAAUGGUAACGCGUCUCCCUCCUAAGAAGAAGACUGCGGGUUCGAGUCCCAUACGGAACG, for which the yeast fitness was ≤ 0.5.

For GUUGCGUUGGCGUAAUGGUAACGCGUCUCGCUCCUAAGGAGAAGACUGCGGGUUCGAGUCCCGUACGGAACG, the yeast fitness was 0.713.

For GUUGCGUUGGCGUAAUAGUAACGCGUCUCCCUCCUAAGGAGAAGACUGCGGGUUCGAGUCCCAUAUGGAACG, the yeast fitness was ≤ 0.5.

GUUGCGUUGGCGUAAUGGUAACGCGUCUCCCUCUUAAGGAGAAGACUGAGGGUCCGAGUCCCGUACGGUACG: the yeast fitness is ≤ 0.5.

For GUUGCGUUGGCUUCAUGGUAACGCGUCUCCCUCCUAAGGAGAAGACUGGGGGUUCGUGUCGCGUACGGAACG, the yeast fitness is ≤ 0.5.

Consider GUUGCGUUGGCGUAAUGGUAACGCGUCUCCCUCCUAAGGAGAAGACUGCGGGUUCGAGUCAUGUUCGGCACG, for which the yeast fitness is ≤ 0.5.

On to GUUGCGUUGGCGUAAUAGUAACGCGUCUUCCUCCUAAGGAGAAGACUGCGGGUUCGAGUCCUGUACGGAACG, for which the yeast fitness is ≤ 0.5.

GUUGCGUUGGCGUAAUGGUAACGCGUCUCGCUCCUAAAGAGUAGACUGCGGGUUCGAGUCCCGUACGGAACG: the yeast fitness is ≤ 0.5.

On to GUUGCGUUGACGUAAUGGUAACGCGUCUCGCUCCUAAGGAGAGGACUGCGGGUUCGUGUCCCGUACGGAACG, for which the yeast fitness is ≤ 0.5.

Turning to GUUGCGUUGCCGUAAUGGUAACGCGUCUCCCUCUUAAGGAGAAGAGUGCGGGUUCGAGUCCCGUACGGAACG, the yeast fitness was ≤ 0.5.

For the variant GUUGCGUUGGCGUAAUAGUAACGCGUCUCCCUCCUAAGGAGAAGACUGCGGGUUCCAGUGCCGUAUGGAACG, the yeast fitness is ≤ 0.5.

For GUUGCGUUGGCGUAAUAGUAACGCGUCUCCCUCAUAAGGAGAGGACUGCGGGUUCGAGUCCCGUACGGAACG, the yeast fitness stood at 0.633.

GUUGCGUUGGCAUAAUGGUAACGCGUCUCCCUCCUAACGAGAAGACUGCGGGUUCGAGUCCCGUAUGGAACG: the yeast fitness was ≤ 0.5.

With GUUGCGUUGGCGUAAUGGUAACGUGUCUCCCUGCUAAGGAGAAGACUGCGGGUUCGAGUCCCGUUUGGCACG, the yeast fitness was found to be 0.584.

With GUUGCGUUGGCGUAAUAGUAACGCGUCUCCCUCCUAAGGAGAAGCCUGCGGGUUCGAGUCCCGUACGGAACG, the yeast fitness is ≤ 0.5.

With GUUGCGUUGGCGUAAUGGUAACGCGUCUGCCUCCUAGGGAGAAGACUGCGGGUUCGAGUCCCGUACGGAACG, the yeast fitness worked out at 0.598.

On to GUUGCGUUGGCCUAAUGGUAACGCGUCUCCCUCCUAAGGAGAAGAUUGCGGGUUCGAGUCCCGUACGGAACG, for which the yeast fitness was ≤ 0.5.

Consider GUUGCGUUGGCGUAAUGGUAACGCGUUUCCCUCCUAAGGAGAAGACUGCGGGUUCGACUCCCGUACGGAACG, for which the yeast fitness was 0.71.

For the variant GUUGCGUUGGCGUAAUGGUAACGCGUCUACCUCCUAAGGAGAAGACUGCGGGUUCGAGUCCCGUACGGAACG, the yeast fitness is 0.757.

As for GUUGCGUUGGCGUAAUGGUAACGCGUCUCCCUCCUAAGGAGAAGACUGCGGGUUCGAGUGCCGUACGGAACG, the yeast fitness turned out to be 0.615.

Take GUUGCGUUAGCGUAAUGGUAACGCGUUUCCCUCCUAAGGAGAAGAGUACGGGUUCGAGUCCGGUACGCAACG: the yeast fitness is ≤ 0.5.

On to GUUGCGUUGGCGUAAUGGUAACGCGUCUCCCUCUGAAGGAGAAGACUGCGGGUUCGGGUCCCGUACGGAACG, for which the yeast fitness is ≤ 0.5.
